How the values were obtained:
[1] = target: T1, Aldo-keto reductase family 1 member C3 (Homo sapiens, UniProt P42330); experiment: Inhibition of human recombinant AKR1C3 assessed as 1-acenaphthenol oxidation by spectrophotometry
T1 sequence (P42330 whole entry): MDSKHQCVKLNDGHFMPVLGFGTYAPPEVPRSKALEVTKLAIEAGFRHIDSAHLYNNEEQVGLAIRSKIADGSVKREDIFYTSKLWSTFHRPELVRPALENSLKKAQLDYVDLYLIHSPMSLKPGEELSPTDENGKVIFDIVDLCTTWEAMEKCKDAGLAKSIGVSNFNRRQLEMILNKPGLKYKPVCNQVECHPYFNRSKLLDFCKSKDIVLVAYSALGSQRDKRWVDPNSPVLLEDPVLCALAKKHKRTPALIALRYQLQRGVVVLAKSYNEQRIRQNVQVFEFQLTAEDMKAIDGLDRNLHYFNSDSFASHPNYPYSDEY
Summary of the method: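 NADH formation was monitored at 340 nm using initial velocities. IC50 was read graphically from log10[inhibitor] versus % inhibition. Ki was derived by Cheng-Prusoff for competitive inhibition.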

[2] = target: T2, Aldo-keto reductase family 1 member C1 (Homo sapiens) (UniProt Q04828); experiment: Inhibition of human recombinant AKR1C1 assessed as 1-acenaphthenol oxidation at 400 uM by spectrophotometry
T2 sequence (whole entry): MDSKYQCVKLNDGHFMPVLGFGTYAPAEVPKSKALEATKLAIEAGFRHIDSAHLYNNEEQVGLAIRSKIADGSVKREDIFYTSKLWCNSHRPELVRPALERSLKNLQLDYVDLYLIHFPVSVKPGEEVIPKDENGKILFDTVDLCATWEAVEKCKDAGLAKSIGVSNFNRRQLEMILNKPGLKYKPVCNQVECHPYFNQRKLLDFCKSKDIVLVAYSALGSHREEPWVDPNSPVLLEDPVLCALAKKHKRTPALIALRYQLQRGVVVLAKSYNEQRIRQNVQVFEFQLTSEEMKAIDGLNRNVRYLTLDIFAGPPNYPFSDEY
Summary of the method: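 Recombinant AKR1C1 (0.3 μM) oxidizing 30 μM 1-acenaphthenol with 2.3 mM NAD+ in 100 mM phosphate pH 9.0, 0.005% triton X-114, 5% DMSO. NADH increase was followed at 340 nm.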

[3] = target: T3, Aldo-keto reductase family 1 member C3 (Homo sapiens) (UniProt P42330); experiment: Inhibition of human recombinant AKR1C3 assessed as 1-acenaphthenol oxidation at 400 uM by spectrophotometry
T3 sequence (whole entry): T1 sequence (P42330 whole entry)

[4] = target: T4, Aldo-keto reductase family 1 member C1 (Homo sapiens, UniProt Q04828); experiment: Inhibition of human recombinant AKR1C1 assessed as 1-acenaphthenol oxidation by spectrophotometry
T4 sequence (Q04828 whole entry): T2 sequence (whole entry)

[5] = target: T1, Aldo-keto reductase family 1 member C3; experiment: Competitive inhibition of human recombinant AKR1C3 assessed as S-tetralol oxidation by Cheng-Prusoff equation analysis
Summary of the method: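 NADPH formation followed fluorometrically; initial velocities measured in quadruplicate per inhibitor concentration. IC50 fitted as y = range/(1+I/IC50)^s + background, then converted to Ki with the Cheng-Prusoff equation for competitive inhibition.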

[6] = target: T1, Aldo-keto reductase family 1 member C3; experiment: Inhibition of human recombinant AKR1C3 assessed as S-tetralol oxidation by micro plate fluorescence reader based assay
Summary of the method: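 Fluorometric plate-reader read-out of NADPH formation as initial velocity. Each inhibitor concentration run in quadruplicate. IC50 from fit to y = range/(1+I/IC50)^s + background.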

[7] = target: T2, Aldo-keto reductase family 1 member C1 (Homo sapiens); experiment: Inhibition of human recombinant AKR1C1 assessed as S-tetralol oxidation at 300 uM by micro plate fluorescence reader based assay
Summary of the method: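 Buffer was 100 mM K3PO4 pH 7.0 with 200 μM NADP+ and 4% DMSO final. Inhibitor was tested at 300 μM, in quadruplicate. Rates are initial velocities.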

[8] = target: T5, Aldo-keto reductase family 1 member C4 (Homo sapiens) (UniProt P17516); experiment: Inhibition of human recombinant AKR1C4 assessed as S-tetralol oxidation at 300 uM by micro plate fluorescence reader based assay
T5 sequence (whole entry): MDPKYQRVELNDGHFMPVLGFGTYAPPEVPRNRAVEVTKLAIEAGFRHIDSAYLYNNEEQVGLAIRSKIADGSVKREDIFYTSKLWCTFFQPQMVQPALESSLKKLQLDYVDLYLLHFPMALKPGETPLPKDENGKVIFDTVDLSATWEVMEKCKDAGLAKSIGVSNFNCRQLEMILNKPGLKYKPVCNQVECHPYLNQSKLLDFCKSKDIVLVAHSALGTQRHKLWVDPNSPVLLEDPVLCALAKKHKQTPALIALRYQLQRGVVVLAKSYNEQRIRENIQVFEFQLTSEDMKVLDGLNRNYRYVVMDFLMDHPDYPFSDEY
Summary of the method: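 NADPH production was measured fluorometrically. Inhibitor was tested at 300 μM, quadruplicate wells. Inhibition was taken from initial velocities.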

SMILES | Ki [1] | inhibition [2] | inhibition [3] | further results
O=C1COc2ccc(C(=O)c3ccccc3)cc2CN1 | 76 µM | – | – | –
O=C(O)c1ccc(CNCc2ccccn2)cc1 | – | < 10% | 51.2% | –
O=C(CSc1ncnc2[nH]cnc12)Nc1ccccn1 | – | – | 44.3% | Ki [4]: 69 µM
NC(=O)c1ccccc1NC(=O)c1ccncc1 | – | 22.5% | 17.8% | –
O=CN1CCN(C(=O)c2ccc3ccccc3c2)CC1 | – | – | 46.7% | Ki [4]: 64 µM
NC(=O)c1ccccc1/N=C/c1cccc(O)c1 | 36 µM | < 10% | – | –
O=C1CCC2(c3ccccc3)Nc3ccccc3N12 (stereo not drawn) | 32 µM | 43.5% | – | Ki [5]: 2.73 µM; IC50 [6]: 5.46 µM
O=C(O)CNC=C1C(=O)CC(c2ccccc2)CC1=O (stereo not drawn) | – | – | 18.4% | –
O=C(O)c1cc(NC(=O)c2ccccc2F)ccc1O | – | 30.1% | 48.8% | –
CN(c1ccc(C(=O)O)cc1)S(=O)(=O)c1ccccc1 | 148 µM | – | – | –
O=C(O)c1cccc(NCC(=O)c2ccccc2)c1 | 72 µM | 44.8% | – | –
CC(=O)Nc1ccc(C(C#N)c2ccccc2)cc1 (stereo not drawn) | 87 µM | – | – | –
Cc1cccc(C(=O)Nc2ccccc2C(N)=O)c1 | – | < 10% | 10.8% | –
O=C(O)CCNS(=O)(=O)c1ccc2ccccc2c1 | 148 µM | – | – | –
Cc1oc(C(N)=O)cc1COc1ccccc1C(N)=O | – | – | 53.4% | Ki [4]: 122 µM
O=C(NCc1cc(=O)[nH]cn1)c1cc2ccccn2n1 | 118 µM | < 10% | – | –
O=C(CC1SC(=O)NC1=O)Nc1ccccc1O (stereo not drawn) | 2 µM | < 10% | – | inhibition [7]: 37%; Ki [5]: 0.107 µM; inhibition [8]: 35%; IC50 [6]: 0.213 µM

Continued, in another order:

Ki [1] | inhibition [2] | inhibition [3] | SMILES | further results
– | 47.4% | 33.1% | Cc1ccc(NC(=O)c2cccnc2)c(C(=O)O)c1 | –
111 µM | 43.1% | – | Cc1ccc(S(=O)(=O)Nc2cccc(C(=O)O)c2)cc1 | –
54 µM | – | – | O=C(O)c1cc(-c2cccc(O)c2)nc2ccccc12 | –
44 µM | – | – | O=C(O)CCNc1cc2ccccc2cc1C(=O)O | –
144 µM | 39.5% | – | Cc1cc(Nc2cc(C(=O)O)ccc2C)nc(C)n1 | –
82 µM | < 10% | – | Cc1cc(C(=O)Nc2ccc(O)c(C(=O)O)c2)oc1C | –
142 µM | < 10% | – | O=C(O)c1cccc(Nc2nc3ccccc3[nH]2)c1 | –
117 µM | – | – | Cc1ccn(Cc2cc(C(=O)O)c3ccccc3n2)n1 | –
